From PMC11455733 (Drugs in R&D, 2024)

What was measured:
[1] = 10-day daily IP administration, body weight; assay type: in vivo, C57BL/6 mice
Summary of the method: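 Body weights were recorded daily and again on day 11, before euthanasia. Mice were C57BL/6 of both sexes (7–12 weeks; n = 8 per group, equal males and females), with sex data combined. Dosing was IP once daily for 10 days with vehicle (DMSO diluted 10%/90% vol/vol in 0.5% Methocel/0.9% NaCl) or test compound. Groups were compared by ANOVA followed by unpaired t test.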

[2] = test system: IL-1β, IL-6, and TNFα in total lung homogenates; assay: 10-day daily IP administration, lung cytokines by ELISA; assay type: in vivo, C57BL/6 mice; conditions: 20.0 mg/kg IP daily for 10 days, day 11, vs vehicle
Summary of the method: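 On day 11, IL-1β, IL-6 and TNFα were measured by mouse ELISA kits in total lung homogenates. Mice were C57BL/6 of both sexes (7–12 weeks; n = 8 per group), given daily IP vehicle (DMSO/0.5% Methocel in 0.9% NaCl, 10%/90% vol/vol) or test compound for 10 days. Analysis was ANOVA followed by unpaired t test.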

[3] = 10-day daily IP administration, serum chemistry; assay type: in vivo, C57BL/6 mice; conditions: 20.0 mg/kg IP daily for 10 days, day 11, vs vehicle
Summary of the method: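 Serum was prepared from postmortem blood on day 11 and analysed on a chemistry analyser per the manufacturer's instructions. Mice were C57BL/6 of both sexes (7–12 weeks; n = 8 per group), dosed IP daily for 10 days with vehicle (DMSO/0.5% Methocel in 0.9% NaCl, 10%/90% vol/vol) or test compound. Analysis was ANOVA, then unpaired t test.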

[4] = Solubility in water or saline; assay type: physicochemical
[5] = test system: EphB2; conditions: cited from earlier work
[6] = test system: lung, liver, and kidney; assay: 10-day daily IP administration, H&E histology scoring; assay type: in vivo, C57BL/6 mice; conditions: 20.0 mg/kg IP daily for 10 days, all parameters
Summary of the method: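 Male and female C57BL/6 mice (7–12 weeks; n = 8 per group, equal sexes) got IP vehicle (DMSO then 0.5% Methocel in 0.9% NaCl, 10%/90% vol/vol) or test compound daily from day 0 for 10 days. On day 11, organs were fixed in 10% neutral formalin and paraffin-embedded. 5 μm H&E sections were graded blindly by a pathologist over the whole section area.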

[7] = test system: Col1a1 and Fn mRNA in total lung RNA; assay: 10-day daily IP administration, lung extracellular matrix mRNA by qPCR; assay type: in vivo, C57BL/6 mice; conditions: 20.0 mg/kg IP daily for 10 days, day 11, vs vehicle
Summary of the method: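 Lung tissue was taken on day 11, after 10 days of daily IP vehicle (DMSO/0.5% Methocel-saline) or test compound in male and female C57BL/6 mice (n = 8 per group). Tissue was lysed and RNA purified with genomic DNA removal. cDNA was made with oligo(dT) plus random hexamers, then SYBR green real-time PCR was run. Col1a1 and Fn were expressed as ratios to B2M.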

[8] = 10-day daily IP administration, complete blood count; assay type: in vivo, C57BL/6 mice; conditions: 20.0 mg/kg IP daily for 10 days, day 11, vs vehicle
Summary of the method: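 Blood was collected postmortem on day 11 and run on a veterinary haematology analyser for complete blood count. Mice were male and female C57BL/6 (7–12 weeks; n = 8 per group), dosed IP daily for 10 days with vehicle (DMSO/0.5% Methocel in saline, 10%/90% vol/vol) or test compound. Analysis was ANOVA, then unpaired Student t test.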

[9] = within normal published parameters

CCN1CCN(Cc2ccc(NC(=O)c3ccc(C)c(NC(=O)c4cncc(-c5cccs5)c4)c3)cc2C(F)(F)F)CC1 [ALW-II-41-27]
daily and ending weight loss ([1]; 20.0 mg/kg IP daily for 10 days, vs vehicle): no significant changes
tolerability ([1]; 20.0 mg/kg IP once a day in mice): well tolerated
IL-1β in whole-lung lysates [2]: No significant alterations
IL-6 in whole-lung lysates [2]: No significant alterations
TNF-α in whole-lung lysates [2]: No significant alterations
serum chemistry parameters other than creatinine [3]: no significant changes
solubility in water or saline [4]: lack of solubility
inhibition of the Ephrin receptor EphB2 [5]: shown to inhibit
histology score (0 normal to 4+), lung, liver, and kidney [6]: 0
Col1a1 mRNA expression (ratio to B2M) in lung [7]: no significant differences
Fn mRNA expression (ratio to B2M) in lung [7]: no significant differences
CBC parameters other than NEU and RBC [8]: no significant differences
neutrophil (NEU) count [8, 9]: significantly higher
red blood cell (RBC) count [8, 9]: significantly higher
